pIC50: −log10 of the molar value. One block for each compound: values may come before it.
How the values were obtained:
NCI-N87 [1] = assay: Cytotoxicity against human NCI-N87 cells after 72 hrs by SRB assay; assay type: functional, cell-based; conditions: NCI-N87, 72 h
[2] = Elimination half life in Wistar rat at 100 mg/kg, po; assay type: ADME, organism-based; design: dose 100 mg/kg, route oral; conditions: in vivo, read-out: beta t1/2 (converted)
Procedure, shortened: (§1)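 Male Wistar rats (220 ± 10 g), n = 4 per group, given the tosylate salt orally by gavage at 100 mg/kg, suspended in 0.5% sodium carboxymethylcellulose. Blood was sampled at 0.25 to 24 h. Parent compound and the lapatinib metabolite were extracted by C18 solid-phase extraction and analysed by LC/MSn.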

[3] = Aqueous solubility of the compound at 25 degC by shake-flask method; assay type: physicochemical; conditions: unbuffered water
[4] = Mean residence time in Wistar rat at 100 mg/kg, po; assay type: ADME, organism-based; design: dose 100 mg/kg, route oral; conditions: in vivo; procedure, shortened: as §1
[5] = AUC (0 to t) in Wistar rat at 100 mg/kg, po; assay type: ADME, organism-based; design: dose 100 mg/kg, route oral; conditions: plasma; procedure, shortened: as §1
[6] = Cmax in Wistar rat at 100 mg/kg, po; assay type: ADME, organism-based; design: dose 100 mg/kg, route oral; conditions: in vivo; procedure, shortened: as §1
[7] = Tmax in Wistar rat at 100 mg/kg, po; assay type: ADME, organism-based; design: dose 100 mg/kg, route oral; conditions: in vivo; procedure, shortened: as §1
[8] = AUC (0 to infinity) in Wistar rat at 100 mg/kg, po; assay type: ADME, organism-based; design: time infinity, dose 100 mg/kg, route oral; conditions: plasma; procedure, shortened: as §1
SK-OV-3 = assay: Antitumor activity against human SKOV3 cells xenografted in BALB/c athymic mouse assessed as tumor regression at 200 mg/kg, po qd after 21 days relative to vehicle-treated control; conditions: SK-OV-3, po, 504 h, read-out: TGI
BT-474 = assay: Cytotoxicity against human BT474 cells after 72 hrs by SRB assay; assay type: functional, cell-based; conditions: BT-474, 72 h
NCI-N87 [9] = assay: Antitumor activity against human NCI-N87 cells xenografted in BALB/c athymic mouse assessed as tumor regression at 200 mg/kg, po qd after 28 days relative to vehicle-treated control; assay type: functional; conditions: NCI-N87, 672 h, read-out: TGI
Procedure, shortened: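 Female BALB/c athymic mice, 4–6 weeks old, received 2 × 10⁶ NCI-N87 or SK-OV-3 cells s.c. in the right flank. At a tumor volume of 100–300 mm³ they were randomized (control n = 10, treated n = 6). Tosylate salt was given at 200 mg/kg qd by oral gavage, and controls received vehicle. Tumor volume was taken as length × width²/2 by caliper. Inhibition = (1 − T/C) × 100% on mean relative tumor volume (RTV). Two-tailed t test.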

Mus musculus [10] = assay: Toxicity in BALB/c athymic mouse xenografted with human SKOV3 cells assessed as bloody stool at 200 mg/kg, po qd after 4 days; assay type: organism-based, SK-OV-3; design: dose 200 mg/kg, route oral; conditions: in vivo, 96 h
Mus musculus [11] = assay: Toxicity in BALB/c athymic mouse xenografted with human NCI-N87 cells assessed as bloody stool at 200 mg/kg, po qd after 4 days; assay type: organism-based; design: dose 200 mg/kg, route oral; conditions: in vivo, 96 h
Mus musculus [12] = assay: Toxicity in BALB/c athymic mouse xenografted with human SKOV3 cells assessed as hematuria at 200 mg/kg, po qd after 4 days; assay type: organism-based, SK-OV-3; design: dose 200 mg/kg, route oral; conditions: in vivo, 96 h
Mus musculus [13] = assay: Toxicity in BALB/c athymic mouse xenografted with human SKOV3 cells assessed as weight loss at 200 mg/kg, po qd after 4 days; assay type: organism-based, SK-OV-3; design: dose 200 mg/kg, route oral; conditions: in vivo, 96 h
Mus musculus [14] = assay: Toxicity in BALB/c athymic mouse xenografted with human NCI-N87 cells assessed as weight loss at 200 mg/kg, po qd after 4 days; assay type: organism-based; design: dose 200 mg/kg, route oral; conditions: in vivo, 96 h
Mus musculus [15] = assay: Toxicity in BALB/c athymic mouse xenografted with human NCI-N87 cells assessed as hematuria at 200 mg/kg, po qd after 4 days; assay type: organism-based; design: dose 200 mg/kg, route oral; conditions: in vivo, 96 h
[16] = target: Epidermal growth factor receptor (Homo sapiens, UniProt P00533); assay: Inhibition of EGFR (unknown origin) using poly-(Glu4-Tyr) as substrate after 1 hr by ELISA-based spectrophotometry
Sequence of Epidermal growth factor receptor (P00533 whole entry): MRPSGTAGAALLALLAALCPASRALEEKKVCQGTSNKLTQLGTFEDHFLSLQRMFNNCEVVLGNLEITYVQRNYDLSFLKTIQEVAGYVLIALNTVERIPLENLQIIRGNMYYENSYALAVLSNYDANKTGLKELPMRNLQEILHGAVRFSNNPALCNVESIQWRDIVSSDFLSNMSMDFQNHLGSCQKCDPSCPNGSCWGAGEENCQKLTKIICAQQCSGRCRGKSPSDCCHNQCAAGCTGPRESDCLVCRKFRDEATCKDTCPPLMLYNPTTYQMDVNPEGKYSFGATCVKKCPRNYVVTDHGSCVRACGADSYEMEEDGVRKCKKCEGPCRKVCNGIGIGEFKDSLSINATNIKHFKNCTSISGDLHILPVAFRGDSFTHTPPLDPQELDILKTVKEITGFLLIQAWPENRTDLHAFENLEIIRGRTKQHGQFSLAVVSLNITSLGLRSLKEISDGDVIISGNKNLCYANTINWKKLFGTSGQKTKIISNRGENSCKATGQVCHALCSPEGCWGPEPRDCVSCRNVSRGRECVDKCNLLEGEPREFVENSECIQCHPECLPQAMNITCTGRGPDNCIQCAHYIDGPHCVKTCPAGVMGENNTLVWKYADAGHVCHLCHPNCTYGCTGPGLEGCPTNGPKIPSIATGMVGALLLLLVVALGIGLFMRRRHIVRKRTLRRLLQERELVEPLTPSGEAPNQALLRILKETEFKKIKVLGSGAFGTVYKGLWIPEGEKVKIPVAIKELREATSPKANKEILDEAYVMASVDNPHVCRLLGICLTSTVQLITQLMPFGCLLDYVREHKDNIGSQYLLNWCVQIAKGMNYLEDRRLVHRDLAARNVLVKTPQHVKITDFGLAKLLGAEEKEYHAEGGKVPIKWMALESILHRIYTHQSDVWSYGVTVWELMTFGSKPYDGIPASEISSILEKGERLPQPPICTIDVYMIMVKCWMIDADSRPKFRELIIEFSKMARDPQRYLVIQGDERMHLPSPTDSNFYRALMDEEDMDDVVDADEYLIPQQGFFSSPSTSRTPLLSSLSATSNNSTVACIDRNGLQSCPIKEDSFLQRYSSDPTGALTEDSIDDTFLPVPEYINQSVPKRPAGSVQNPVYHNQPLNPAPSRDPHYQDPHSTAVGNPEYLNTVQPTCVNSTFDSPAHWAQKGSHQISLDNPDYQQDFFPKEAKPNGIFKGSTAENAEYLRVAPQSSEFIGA

[17] = target: Receptor tyrosine-protein kinase erbB-2 (Homo sapiens, UniProt P04626); assay: Inhibition of HER-2 (unknown origin) using poly-(Glu4-Tyr) as substrate after 1 hr by ELISA-based spectrophotometry
Sequence of Receptor tyrosine-protein kinase erbB-2 (P04626 whole entry): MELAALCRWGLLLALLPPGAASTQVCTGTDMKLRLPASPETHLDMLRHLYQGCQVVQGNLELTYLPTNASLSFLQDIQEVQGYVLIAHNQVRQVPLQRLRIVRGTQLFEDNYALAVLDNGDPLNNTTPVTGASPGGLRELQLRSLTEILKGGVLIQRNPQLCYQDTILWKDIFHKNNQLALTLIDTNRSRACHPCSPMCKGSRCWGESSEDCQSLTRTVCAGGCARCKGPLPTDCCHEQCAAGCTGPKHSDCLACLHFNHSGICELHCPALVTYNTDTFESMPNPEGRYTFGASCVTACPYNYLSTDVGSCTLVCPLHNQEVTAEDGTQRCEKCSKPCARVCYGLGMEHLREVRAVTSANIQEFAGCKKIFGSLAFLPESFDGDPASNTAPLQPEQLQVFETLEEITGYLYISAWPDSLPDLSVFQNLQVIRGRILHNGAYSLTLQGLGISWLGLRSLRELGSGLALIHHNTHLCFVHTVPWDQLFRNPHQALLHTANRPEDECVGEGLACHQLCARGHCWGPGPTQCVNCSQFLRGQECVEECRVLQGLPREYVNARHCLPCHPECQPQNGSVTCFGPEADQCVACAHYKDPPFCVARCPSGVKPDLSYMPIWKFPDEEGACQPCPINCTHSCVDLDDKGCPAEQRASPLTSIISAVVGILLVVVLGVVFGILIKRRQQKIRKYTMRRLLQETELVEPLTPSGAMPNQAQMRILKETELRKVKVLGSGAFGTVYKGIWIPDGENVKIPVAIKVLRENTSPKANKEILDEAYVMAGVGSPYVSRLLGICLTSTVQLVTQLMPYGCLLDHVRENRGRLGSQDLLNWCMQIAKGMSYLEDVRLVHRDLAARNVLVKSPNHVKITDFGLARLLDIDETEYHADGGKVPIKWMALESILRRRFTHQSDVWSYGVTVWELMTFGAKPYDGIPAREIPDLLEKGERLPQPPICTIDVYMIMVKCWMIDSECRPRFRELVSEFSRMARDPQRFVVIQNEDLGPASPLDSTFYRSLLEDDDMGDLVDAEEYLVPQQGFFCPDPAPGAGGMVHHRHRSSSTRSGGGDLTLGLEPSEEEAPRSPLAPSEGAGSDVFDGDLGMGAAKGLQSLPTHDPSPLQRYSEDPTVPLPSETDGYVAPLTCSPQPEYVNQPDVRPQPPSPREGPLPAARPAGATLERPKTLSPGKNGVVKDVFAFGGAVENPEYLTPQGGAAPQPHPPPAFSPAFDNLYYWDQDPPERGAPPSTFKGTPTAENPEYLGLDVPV
Procedure, shortened: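 ELISA on plates pre-coated with poly(Glu,Tyr 4:1) substrate. Serially diluted compounds plus ATP were added in 50 mM HEPES pH 7.4 containing 20 mM MgCl₂, 0.2 mM MnCl₂, 0.1 mM Na₃VO₄ and 1 mM DTT. Phosphotyrosine was detected with anti-phosphotyrosine antibody PY99 (1:500), then HRP anti-mouse IgG, then o-phenylenediamine/H₂O₂ at pH 5.5.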

Mus musculus [18] = assay: Toxicity in BALB/c athymic mouse xenografted with human NCI-N87 cells assessed as death at 200 mg/kg, po qd after 4 days; assay type: organism-based; design: dose 200 mg/kg, route oral; conditions: in vivo, 96 h
Procedure, shortened: (§2)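 Female BALB/c athymic mice, 4-6 weeks old and pathogen-free, were housed under sterile conditions. NCI-N87 or SK-OV-3 cells (2 × 10⁶) were implanted s.c. in the right flank. At tumor volumes of 100-300 mm³, mice were randomized to vehicle control (n = 10) or treatment (n = 6). Treatment was the tosylate salt at 200 mg/kg by oral gavage once daily. Mice were monitored for clinical signs, body weight and death.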

Mus musculus [19] = assay: Toxicity in BALB/c athymic mouse xenografted with human NCI-N87 cells assessed as diarrhea at 200 mg/kg, po qd; assay type: organism-based; design: dose 200 mg/kg, route oral; conditions: in vivo
Mus musculus [20] = assay: Toxicity in BALB/c athymic mouse xenografted with human NCI-N87 cells assessed as scruffy skin at 200 mg/kg, po qd; assay type: organism-based; design: dose 200 mg/kg, route oral; conditions: in vivo
Mus musculus [21] = assay: Toxicity in BALB/c athymic mouse xenografted with human SKOV3 cells assessed as scruffy skin at 200 mg/kg, po qd; assay type: organism-based, SK-OV-3; design: dose 200 mg/kg, route oral; conditions: in vivo
Mus musculus [22] = assay: Toxicity in BALB/c athymic mouse xenografted with human SKOV3 cells assessed as death at 200 mg/kg, po qd after 4 days; assay type: organism-based, SK-OV-3; design: dose 200 mg/kg, route oral; conditions: in vivo, 96 h; procedure, shortened: as §2
Mus musculus [23] = assay: Toxicity in BALB/c athymic mouse xenografted with human SKOV3 cells assessed as lethargic condition at 200 mg/kg, po qd; assay type: organism-based, SK-OV-3; design: dose 200 mg/kg, route oral; conditions: in vivo
Mus musculus [24] = assay: Toxicity in BALB/c athymic mouse xenografted with human NCI-N87 cells assessed as lethargic condition at 200 mg/kg, po qd; assay type: organism-based; design: dose 200 mg/kg, route oral; conditions: in vivo
Mus musculus [25] = assay: Toxicity in BALB/c athymic mouse xenografted with human SKOV3 cells assessed as diarrhea at 200 mg/kg, po qd; assay type: organism-based, SK-OV-3; design: dose 200 mg/kg, route oral; conditions: in vivo

Compound: CS(=O)(=O)CCNCc1ccc(-c2ccc3ncnc(Nc4ccc(OCc5cccc(F)c5)c(Cl)c4)c3c2)o1.Cc1ccc(S(=O)(=O)O)cc1.Cc1ccc(S(=O)(=O)O)cc1.O [LAPATINIB DITOSYLATE]
- pIC50 (NCI-N87 [1]): 7.34
- half-life [2]: 1.91 h
- solubility [3]: 7 µg/mL
- MRT [4]: 5.52 h
- AUC(0-t) [5]: 26900 ng·h/mL
- Cmax [6]: 3900 ng/mL
- Tmax [7]: 2.5 h
- AUC(0-inf) [8]: 26900 ng·h/mL
- inhibition in vivo at 200 mg/kg (SK-OV-3): 78.8%
- pIC50 (BT-474): 7.43
- inhibition in vivo at 200 mg/kg (NCI-N87 [9]): 89.7%

Compound: Cc1ccc(S(=O)(=O)O)cc1.O=S(=O)(CCNCc1ccc(-c2ccc3ncnc(Nc4ccc(OCc5cccc(F)c5)c(Cl)c4)c3c2)o1)CC(F)(F)F
- Activity (Mus musculus [10]): Non-toxic
- pIC50 (NCI-N87 [1]): 7.29
- Activity (Mus musculus [11]): Non-toxic
- Activity (Mus musculus [12]): Non-toxic
- Activity (Mus musculus [13]): Non-toxic
- Activity (Mus musculus [14]): Non-toxic
- solubility [3]: 16.7 µg/mL
- Activity (Mus musculus [15]): Non-toxic
- pIC50 [16]: 7.68
- inhibition in vivo at 200 mg/kg (SK-OV-3): 45.2%
- pIC50 (BT-474): 7.58
- pIC50 [17]: 8.07
- inhibition in vivo at 200 mg/kg (NCI-N87 [9]): 46.9%

Compound: CCOC(=O)N1CCN(Cc2ccc(-c3ccc4ncnc(Nc5ccc(OCc6cccc(F)c6)c(Cl)c5)c4c3)o2)CC1
- pIC50 [16]: 7.55
- pIC50 [17]: 7.84

Compound: Cc1ccc(S(=O)(=O)O)cc1.Fc1cccc(COc2ccc(Nc3ncnc4ccc(-c5ccc(CN6CCNCC6)o5)cc34)cc2Cl)c1
- Activity (Mus musculus [18]): Toxic
- pIC50 (NCI-N87 [1]): 7.53
- Activity (Mus musculus [12]): Toxic
- Activity (Mus musculus [19]): Toxic
- Activity (Mus musculus [13]): Toxic
- Activity (Mus musculus [14]): Toxic
- Activity (Mus musculus [20]): Toxic
- Activity (Mus musculus [21]): Toxic
- Activity (Mus musculus [22]): Toxic
- Activity (Mus musculus [23]): Toxic
- Activity (Mus musculus [15]): Toxic
- Activity (Mus musculus [24]): Toxic
- pIC50 (BT-474): 7.38
- pIC50 [17]: 7.91
- Activity (Mus musculus [25]): Toxic

Continued, values first:

- pIC50 [17]: 8.41
Compound: NS(=O)(=O)CCNCc1ccc(-c2ccc3ncnc(Nc4ccc(OCc5cccc(F)c5)c(Cl)c4)c3c2)o1

- pIC50 [16]: 7.22
- pIC50 [17]: 7.70
Compound: CS(=O)(=O)N1CCN(Cc2ccc(-c3ccc4ncnc(Nc5ccc(OCc6cccc(F)c6)c(Cl)c5)c4c3)o2)CC1

- pIC50 [16]: 7.90
- pIC50 [17]: 7.63
Compound: CN1CCN(Cc2ccc(-c3ccc4ncnc(Nc5ccc(OCc6cccc(F)c6)c(Cl)c5)c4c3)o2)CC1

Reference: ChEMBL document CHEMBL2434871, “Discovery of a potent dual EGFR/HER-2 inhibitor L-2 (selatinib) for the treatment of cancer” (Eur J Med Chem, 2013)
